By IC50 is commonly meant the concentration needed to halve the response being measured.

Here are results for 21 compounds from ChEMBL document CHEMBL1240424, “Design and synthesis of potent inhibitors of beta-ketoacyl-acyl carrier protein synthase III (FabH) as potential antibacterial agents” (Eur J Med Chem, 2010).

For assay [1], the system named is Pseudomonas fluorescens. In words: Antibacterial activity against Pseudomonas fluorescens after 24 hrs by MTT assay. The format is functional. The procedure, abridged: (§1)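 Broth microdilution in Mueller–Hinton medium. Compounds from a 100 μg/mL DMSO stock were serially diluted, and inoculum was about 10⁵ cfu/mL. Plates were incubated 24 h at 37 °C and MIC was read visually. MTT (2 mg/mL in PBS pH 7.4) was then added for 4–5 h at room temperature, dye extracted with acidified isopropanol for 12 h, and OD read at 550 nm.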

Assay [2] deals with Staphylococcus aureus. In words: Antibacterial activity against Staphylococcus aureus after 24 hrs by MTT assay. The format is functional. The procedure, abridged:
as §1
In general terms: Tetrazolium assays rely on reduction of a dye to a coloured formazan, in cell work by metabolically active cells.

Assay [3] has as its system Bacillus subtilis. In words: Antibacterial activity against Bacillus subtilis after 24 hrs by MTT assay. Format: functional. The procedure, abridged: as §1
The nature of assay [4]: Inhibition of Escherichia coli N-terminal His-tagged FabH expressed in Escherichia coli BL21(DE3) after 25 mins. The method, boiled down: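 His-tagged E. coli FabH was Ni-NTA purified. Reaction: 1 nM FabH, 2.5 μM holo-ACP, 20 mM sodium phosphate pH 7.0, 0.5 mM DTT, 0.25 mM MgCl₂. Started with 25 μM acetyl-CoA plus [³H]acetyl-CoA and run 25 min. Stopped with cold 50% TCA, pellet washed and dissolved in NaOH, ³H counted by scintillation. Inhibitors added from DMSO, final ≤2% DMSO, to give IC50.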

The subject of assay [5] is Escherichia coli. The assay is described as follows: Antibacterial activity against Escherichia coli after 24 hrs by MTT assay. Format: functional. The method, boiled down:
as §1

With `Oc1ccc(F)cc1/C=N/C1CCCCC1`, the Activity was determined as 12.5 µg/mL in assay [1], 12.5 µg/mL in assay [2], 25 µg/mL in assay [3] and 6.25 µg/mL in assay [5]. This compound also gave an IC50 in assay [4] of 7.4 µM.

On to `Oc1ccc(F)cc1/C=N/c1ccc(F)cc1`, for which the Activity in assay [1] turned out to be 12.5 µg/mL; in assay [2], 12.5 µg/mL; in assay [3] it was 25 µg/mL; in assay [5] it was 12.5 µg/mL. Moreover, in assay [4], the IC50 stood at 28.6 µM.

Turning to `Oc1ccc(F)cc1/C=N/C1CCN(Cc2ccccc2)CC1`, the Activity in assay [1], in assay [2], in assay [3] and in assay [5] was more than 100 µg/mL in each case.

For the compound `Oc1ccc(CC/N=C/c2cc(F)ccc2O)cc1`, the Activity in assay [1] was determined as 3.13 µg/mL; in assay [2], 1.56 µg/mL; in assay [3], 6.25 µg/mL; in assay [5], 1.56 µg/mL. Moreover, the IC50 in assay [4] was found to be 2.7 µM.

For `Oc1ccc(F)cc1/C=N/c1ccc(Cl)cc1`, the Activity in assay [1] is 25 µg/mL; in assay [2] it was 25 µg/mL; in assay [3] it was 50 µg/mL; in assay [5] it was 12.5 µg/mL. Half-maximal inhibition in assay [4] (IC50) was put at 42.5 µM.

Turning to `CCN(CC)CCC/N=C/c1cc(F)ccc1O`, the Activity in assay [1], in assay [2], in assay [3] and in assay [5] was more than 100 µg/mL each time.

Regarding `Cc1ccc(/N=C/c2cc(F)ccc2O)cc1`, the Activity in assay [1] is 50 µg/mL; in assay [2] it was 100 µg/mL; in assay [3], more than 100 µg/mL; in assay [5] it was 50 µg/mL.

`Oc1ccc(F)cc1/C=N/CCCN1CCOCC1`: the Activity in assay [1], in assay [2], in assay [3] and in assay [5] was more than 100 µg/mL throughout.

Regarding `Oc1ccc(F)cc1/C=N/c1ccccc1F`, the Activity in assay [1] is 6.25 µg/mL; in assay [2], 6.25 µg/mL; in assay [3] it was 12.5 µg/mL; in assay [5] it was 6.25 µg/mL. Further, the IC50 in assay [4] is 8.6 µM.

With `Oc1ccc(F)cc1/C=N/CCN1CCOCC1`, the Activity in assay [1] is 25 µg/mL; in assay [2], 50 µg/mL; in assay [3] it was 50 µg/mL; in assay [5], 25 µg/mL.

In the case of `Oc1ccc(F)cc1/C=N/C1CCCC1`, the Activity in assay [1] came out at 12.5 µg/mL; in assay [2], 25 µg/mL; in assay [3], 25 µg/mL; in assay [5], 12.5 µg/mL. Also, in assay [4], the IC50 was 18.4 µM.

As to `Oc1ccc(F)cc1/C=N/CC1CCCCC1`, the Activity in assay [1] is 6.25 µg/mL; in assay [2], 25 µg/mL; in assay [3], 12.5 µg/mL; in assay [5], 6.25 µg/mL. In assay [4], this compound displayed an IC50 of 6.8 µM.

Take `O=[N+]([O-])c1ccc(/N=C/c2cc(F)ccc2O)cc1`: the Activity in assay [1], in assay [2], in assay [3] and in assay [5] was more than 100 µg/mL throughout.

Consider `CC(C)c1ccc(/N=C/c2cc(F)ccc2O)cc1`, for which the Activity in assay [1] is 100 µg/mL; in assay [2], more than 100 µg/mL; in assay [3], more than 100 µg/mL; in assay [5] it was more than 100 µg/mL.

For `Oc1ccc(/N=C/c2cc(F)ccc2O)cc1`, the Activity in assay [1], in assay [2], in assay [3] and in assay [5] was more than 100 µg/mL throughout.

As to `NC[C@H]1O[C@H](O[C@H]2[C@H](O)[C@@H](O[C@H]3O[C@H](CO)[C@@H](O)[C@H](N)[C@H]3O)[C@H](N)C[C@@H]2N)[C@H](O)[C@@H](O)[C@@H]1O` [KANAMYCIN], the Activity is 3.13 µg/mL in assay [1], 1.56 µg/mL in assay [2], 1.56 µg/mL in assay [3] and 3.13 µg/mL in assay [5].

With `Oc1ccc(F)cc1/C=N/c1ccccc1Cl`, the Activity in assay [1] came to 12.5 µg/mL; in assay [2], 12.5 µg/mL; in assay [3] it was 12.5 µg/mL; in assay [5], 6.25 µg/mL. The same compound yielded a half-inhibitory concentration (IC50) in assay [4] of 11.7 µM.

For `Oc1ccc(F)cc1/C=N/CCN1CCNCC1`, the Activity was determined as 25 µg/mL in assay [1], 25 µg/mL in assay [2], 50 µg/mL in assay [3] and 12.5 µg/mL in assay [5]. Besides, 48.5 µM corresponded to half-maximal inhibition in assay [4] (IC50).

With `Oc1ccc(F)cc1/C=N/c1ccc(Br)cc1`, the Activity in assay [1] was found to be 25 µg/mL; in assay [2], 50 µg/mL; in assay [3], 50 µg/mL; in assay [5] it was 25 µg/mL.

Regarding `Oc1ccc(F)cc1/C=N/c1ccccn1`, the Activity was 100 µg/mL in assay [1], 100 µg/mL in assay [2], more than 100 µg/mL in assay [3] and 50 µg/mL in assay [5].

Consider `CN(C)CCC/N=C/c1cc(F)ccc1O`, for which the Activity in assay [1], in assay [2], in assay [3] and in assay [5] was more than 100 µg/mL throughout.
